In series [1] the test system is CT26. Kind of series: Antitumor activity against mouse CT26 cells inoculated in BALB/c mouse assessed as inhibition of tumor growth IT(Intratumoral) administered on day 1,4 and 7 post inoculation. Particulars: time 7.0 day.
A short description of series [2]: Observed AUCinfinity in rat at 1 mg/kg, iv. Set-up: time infinity, route intravenous, dose 1 mg/kg. Particulars: in vivo. The format is ADME, organism-based.
Series [3] in a line: Observed MRT infinity in rat at 1 mg/kg, iv. Type of series: ADME, organism-based. Particulars: in vivo.
Series [4] in a line: Half life in rat at 1 mg/kg, iv. Type of series: ADME, organism-based. Particulars: in vivo.
A short description of series [5]: Toxicity in orthotopic BALB/c mouse co-inoculated with mouse 4T1 […] cells assessed as weight loss at 10 mg/kg, iv administered on day 1,4 and 7 post inoculation. Particulars: in vivo, 168 h, time 7 day. Type of series: organism-based. In short, it runs like this:
(§1)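 BALB/c mice received 5 × 10⁵ 4T1 cells into the breast fat pad (orthotopic), with n = 5. Dosing began when tumours reached about 50−100 mm³: 10 mg/kg iv on days 1, 4 and 7, against a vehicle group. Body weight and tumour volume were recorded twice weekly, with tolerance and survival followed after each injection.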

Series [6] is described as follows: Toxicity in orthotopic BALB/c mouse co-inoculated with mouse 4T1 […] cells assessed as drug tolerance at 10 mg/kg, iv administered on day 1,4 and 7 post inoculation. The format is organism-based. Particulars: in vivo, 168 h, time 7 day. In short, it runs like this: as §1
The nature of series [7]: AUClast in rat at 1 mg/kg, iv. The format is ADME, organism-based. Set-up: time 0 - last, route intravenous, dose 1 mg/kg. Particulars: in vivo.
Series [8] can be described thus: Observed volume of distribution at steady state in rat at 1 mg/kg, iv. Type of series: ADME, organism-based. Particulars: in vivo, read-out: Vdss.
Series [9] deals with T1, Stimulator of interferon genes protein (Mus musculus, UniProt Q3TBT3).
T1 sequence (Q3TBT3 whole entry): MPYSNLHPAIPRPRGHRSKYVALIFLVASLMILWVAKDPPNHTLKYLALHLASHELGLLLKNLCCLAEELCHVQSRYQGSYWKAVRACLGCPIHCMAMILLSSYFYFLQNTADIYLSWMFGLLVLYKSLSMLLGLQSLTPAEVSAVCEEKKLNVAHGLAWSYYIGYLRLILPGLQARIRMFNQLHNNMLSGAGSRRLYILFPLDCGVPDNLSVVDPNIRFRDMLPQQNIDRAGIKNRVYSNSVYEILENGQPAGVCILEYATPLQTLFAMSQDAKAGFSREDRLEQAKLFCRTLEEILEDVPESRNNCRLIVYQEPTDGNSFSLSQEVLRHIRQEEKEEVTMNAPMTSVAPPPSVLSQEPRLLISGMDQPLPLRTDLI
Kind of series: Activation of mouse STING expressed in RAW-Lucia ISG cells incubated for 24 hrs by secreted luciferase reporter gene assay. A general note: Reporter assays use an easily measured gene product as a stand-in for the process of interest.

The target in series [10] is T2, Stimulator of interferon genes protein (Homo sapiens, UniProt Q86WV6). Put plainly: Activation of human STING expressed in THP1-Dual cells incubated for 24 hrs by secreted luciferase reporter gene assay.
Series [11] is described as follows: Observed clearance in rat at 1 mg/kg, iv. The format is ADME, organism-based. Particulars: in vivo.
For series [12], the target named is T2, Stimulator of interferon genes protein. Kind of series: Binding affinity to 6His-tagged human STING measured after 3 hrs by HTRF assay.
For series [13] the target is unchanged. Put plainly: Activation of STING in human THP1-Dual cells assessed as increase in IP-10 secretion at 0.01 to 10 uM measured after 24 hrs by ELISA. Particulars: filed as activator, dose 0.01-10 µM. The format is cell-based. Put shortly:
(§2)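 THP1-Dual cells seeded at 10⁵ cells/well and treated for 24 h. Human IP-10 and IFN-β in supernatant quantified by ELISA kits. Concentration (pg/mL) derived from a standard curve.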

Series [14] is filed under the species Homo sapiens. Kind of series: Binding affinity to human STING 293Q mutant assessed as thermal stability by measuring melting temperature […] differential scanning fluorimetry (reference value: 46.25 degreeC). Particulars: filed as activator. In short, it runs like this: (§3)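 Thermal shift by DSF: 5 μM STING protein, 50 μM compound and 10× SYPRO Orange in 10 mM HEPES pH 7.5, 150 mM NaCl. Samples heated from 30 to 80 °C at 0.5 °C/min. Tm taken as the temperature of median fluorescence between onset and maximum; n = 3.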

Series [15] deals with Stimulator of interferon genes protein (Homo sapiens), Q86WV6 [UNDEFINED MUTATION]. Put plainly: Activation of STING H232 in human 293-Dual hSTING-R232 cells assessed as induction of ISG signaling measured after 24 hrs. Type of series: cell-based. Particulars: filed as activator, dose 0.005-10 µM. In short, it runs like this: (§4)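 Reporter cells (1 × 10⁵ cells/well) exposed to compound for 24 h at 37 °C in 5% CO₂. Secreted luciferase ISG reporter in 20 μL supernatant read by luminescence with QUANTI-Luc reagent. Activity expressed as fold change versus control.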

A further series concerns 293-Dual hSTING-H232. Kind of series: Activation of STING H232 in human 293-Dual hSTING-H232 cells assessed as induction of ISG signaling measured after 24 hrs. The format is cell-based. Particulars: filed as activator, dose 0.005-10 µM. In short, it runs like this:
as §4

Series [16] concerns the target T2, Stimulator of interferon genes protein. Put plainly: Activation of STING in human THP1-Dual cells assessed as increase in IFNbeta secretion at 10 uM measured after 24 hrs by ELISA. Type of series: cell-based. Particulars: filed as activator. In short, it runs like this: as §2
Series [17] shares this target. Put plainly: Activation of STING in human THP1-Dual cells assessed as induction of ISG signaling measured after 24 hrs by Quanti-Blue reagent based assay. Type of series: cell-based. Particulars: filed as activator, dose 0.005-10 µM. In short, it runs like this:
(§5)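 THP1-Dual cells (1 × 10⁵/well) treated for 24 h. Supernatant (20 μL) incubated 1 h at 37 °C with QUANTI-Blue, then absorbance read at 650 nm. Fold change calculated relative to vehicle control.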

Series [18] relates to Stimulator of interferon genes protein (Homo sapiens), Q86WV6 [R71H,G230A,R293Q]. Kind of series: Binding affinity to human STING HAQ mutant assessed as thermal stability by measuring melting temperature […] differential scanning fluorimetry (reference value: 37.25 degreeC). Particulars: filed as activator. In short, it runs like this:
as §3
In general terms: Differential scanning fluorimetry follows unfolding on heating by fluorescence.

The species named for series [19] is Homo sapiens. Put plainly: Binding affinity to human STING H232 mutant assessed as thermal stability by measuring melting temperature […] differential scanning fluorimetry (reference value: 39.5 degreeC). Particulars: filed as activator. In short, it runs like this:
as §3

A further series concerns 4T1. Put plainly: Antitumor activity against mouse 4T1 cells and CT26 cells co-inoculated in orthotopic BALB/c mouse assessed as supression of tumor growth at 10 mg/kg, iv administered on day 1,4 and 7 post inoculation. Type of series: functional, organism-based. Particulars: time 7.0 day, in the assay text read “4T1 cells inoculated” for “4T1 cells and CT26 cells co-inoculated”. Put shortly:
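BALB/c mice bearing orthotopic 4T1 tumors (5 × 10⁵ cells in the breast fat pad; n = 5) dosed iv at 10 mg/kg on days 1, 4 and 7 once tumors reached about 50–100 mm³. Tumor volume calculated as (a × b²)/2 and, with body weight, measured twice weekly.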

Series [20] addresses T2, Stimulator of interferon genes protein. Kind of series: Activation of human STING (139 to 379 residues) expressed in THP1-Blue ISG cells at 10 uM incubated for 24 hrs by quanti-blue SEAP reporter gene assay relative to control. Type of series: cell-based. Particulars: filed as activator. In short, it runs like this:
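THP1-Blue-ISG cells (1 × 10⁵/well) treated for 24 h; single-concentration screen at 10 μM. SEAP ISG reporter in 20 μL supernatant read with QUANTI-Blue at 650 nm. Activation given as fold over control, averaging at least two experiments.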

The subject of another series is THP1-Dual KO-STING. Put plainly: Effect on ISG expression in human THP1-Dual KO-STING cells at 10 uM measured after 24 hrs. The format is functional, cell-based. In short, it runs like this: as §4
Series [21] concerns the target T2, Stimulator of interferon genes protein. Kind of series: Activation of STING in human THP1-Dual cells assessed as induction of NF-KB signaling measured after 24 hrs by Quanti-Blue reagent based assay. Particulars: filed as activator, dose 0.005-10 µM. The format is cell-based. In short, it runs like this: as §5
Series [22] concerns the target T3, Stimulator of interferon genes protein (Mus musculus) (UniProt Q3TBT3).
T3 sequence (whole entry): T1 sequence (Q3TBT3 whole entry)
Kind of series: Activation of mouse STING expressed in RAW-Lucia ISG cells at 50 uM incubated for 24 hrs by QUANTI-Luc luciferase reporter gene assay relative to control. Particulars: filed as activator.

Series [23] concerns CT26. Kind of series: Antitumor activity against mouse CT26 cells inoculated in BALB/c mouse assessed as inhibition of tumor growth at 500 ug, IT(Intratumoral) administered on day 1,4 and 7 post inoculation. Type of series: functional. Particulars: dose 500.0 µg, time 7.0 day. In short, it runs like this:
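BALB/c mice with subcutaneous CT26 tumors (5 × 10⁵ cells, right armpit; n = 6) given 500 μg intratumorally on days 1, 4 and 7 at about 50–100 mm³. Tumor volume ((a × b²)/2) and body weight measured twice weekly.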

The species entered for a further series is Mus musculus. Put plainly: Binding affinity to mouse STING mR231 mutant assessed as thermal stability by measuring melting temperature […] differential scanning fluorimetry (reference value: 42 degreeC). Particulars: filed as activator. In short, it runs like this: as §3
In series [24] the target is T2, Stimulator of interferon genes protein. Put plainly: Activation of STING in human THP1-Dual cells assessed as increase in TBK1/IRF3 phosphorylation measured after 4 hrs by Western blot analysis. Type of series: cell-based. Particulars: filed as activator, dose 3.3-30 µM. Put shortly: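 THP1-Dual cells (8 × 10⁵/well) treated at 3.3, 10 and 30 μM for 4 h, then lysed in SDS sample buffer and boiled. Lysates run on 10% SDS-PAGE and transferred to nitrocellulose. Blots probed for TBK1, phospho-TBK1 Ser172, IRF3, phospho-IRF3 Ser396 and GAPDH, with HRP secondaries and ECL detection.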

The test system of another series is RAW-Lucia ISG-KO-STING. Kind of series: Effect on ISG expression in mouse RAW-Lucia ISG-KO-STING cells at 0.005 to 10 uM measured after 24 hrs. Type of series: functional, cell-based. Particulars: dose 0.005-10 µM. In short, it runs like this:
as §4

The subject of series [25] is Stimulator of interferon genes protein (Homo sapiens), Q86WV6 [UNDEFINED MUTATION]. Put plainly: Binding affinity to human STING R232 mutant assessed as thermal stability by measuring melting temperature […] differential scanning fluorimetry (reference value: 38.75 degreeC). Particulars: filed as activator. Put shortly: as §3

Calls of active or inactive are those of the source. No cut-off for these calls is given here.

T2 sequence (Q86WV6 whole entry): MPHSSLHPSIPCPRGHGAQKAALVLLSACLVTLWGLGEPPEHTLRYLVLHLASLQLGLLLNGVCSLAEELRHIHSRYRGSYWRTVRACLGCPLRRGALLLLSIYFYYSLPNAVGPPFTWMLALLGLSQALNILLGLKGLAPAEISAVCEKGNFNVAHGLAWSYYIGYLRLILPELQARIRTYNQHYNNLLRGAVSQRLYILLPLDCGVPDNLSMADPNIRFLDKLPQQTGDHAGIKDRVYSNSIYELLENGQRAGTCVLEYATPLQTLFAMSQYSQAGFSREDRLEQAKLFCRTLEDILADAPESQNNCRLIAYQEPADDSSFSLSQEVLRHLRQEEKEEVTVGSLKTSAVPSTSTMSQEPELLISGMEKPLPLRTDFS
Sequence of Stimulator of interferon genes protein (Homo sapiens), Q86WV6 [UNDEFINED MUTATION] (Q86WV6 whole entry, looked up, change not shown): as the sequence (Q86WV6 whole entry) above
Sequence of Stimulator of interferon genes protein (Homo sapiens), Q86WV6 [R71H,G230A,R293Q] (Q86WV6 whole entry R71H/G230A/R293Q): as the sequence (Q86WV6 whole entry) above, with R71H, G230A, R293Q counted along it

With `Cc1ccc2c(=O)c3cccc(CC(=O)O)c3oc2c1C`, the inhibition result with CT26 [1] is “Active”.

The AUC(0-inf) is the area under the concentration-time curve extrapolated to infinity. The MRT inf is a mean duration of stay, worked out from the concentration-time curve. The term half-life denotes how long it takes for the measured level to halve. Read a low half-life as fast loss. A word on the AUC(0-t): it is exposure summed from dosing to a finite time, without extrapolation to infinity. Low readings indicate low exposure, high ones high exposure. By EC50 is commonly meant the concentration needed to bring the measured effect to its halfway point. The low end stands for greater potency, the high end for weaker potency. One may read the clearance as a measure of how efficiently the substance is removed, as volume per time. In series [2], `CCn1nc(C)cc1C(=O)/N=c1\[nH]c2cc(-c3ncn[nH]3)cc(OC)c2n1C/C=C/Cn1/c(=N/C(=O)c2cc(C)nn2CC)[nH]c2cc(C(N)=O)cc(OCCCN3CCOCC3)c21` [listing 1 of 2 here] registered an AUC(0-inf) of 705 ng·h/mL. Also, the MRT inf in series [3] is 30.2 min. This compound also had a half-life in series [4] of 41.8 min. The Activity entry in [5] is reported as “Toxic”; in [6], “Non-Toxic”. For the same compound, the AUC(0-t) in series [7] amounted to 678 ng·h/mL. For the same compound, the Vd in [8] is 0.722 L/kg. The results for the EC50 in series [9], in series [10] and in series [12] were 39500 nM, 240 nM and 6.2 nM, respectively. Also, in [11], the clearance was 23.9 mL/min/kg.

With `CCn1nc(C)cc1C(=O)/N=c1\[nH]c2cc(-c3ncn[nH]3)cc(OC)c2n1C/C=C/Cn1/c(=N/C(=O)c2cc(C)nn2CC)[nH]c2cc(C(N)=O)cc(OCCCN3CCOCC3)c21` [listing 2 of 2 here], the result in series [13] and in series [16] was Active. Besides, the Tm worked out at 46.8 °C in the series listed under Homo sapiens [14]; 45.8 °C in series [18]; 46.8 °C in the series filed under Homo sapiens [19]; 52.8 °C in the series listed under Mus musculus; 45.5 °C in [25]. Also, the Activity entry (in series [15]; in the series on 293-Dual hSTING-H232; in [17]; in series [21]; in series [24]) was “Dose-Dependent Effect” each time. For the same compound, the inhibition result in the series with 4T1 and with CT26 [23] was “Active” each time. Further, the fold change (FC) in series [20] was determined as 19.2; in series [22], 3.2. Besides, the outcome with THP1-Dual KO-STING and in the series with RAW-Lucia ISG-KO-STING was inactive.

The record behind these values is ChEMBL document CHEMBL4808161, “Structure-Activity Relationship Study of Amidobenzimidazole Analogues Leading to Potent and Systemically Administrable Stimulator of Interferon Gene (STING) Agonists” (J Med Chem, 2021).
